# Target: T1, Prostaglandin G/H synthase 1 (Ovis aries) (UniProt P05979)
# T1 sequence (whole entry): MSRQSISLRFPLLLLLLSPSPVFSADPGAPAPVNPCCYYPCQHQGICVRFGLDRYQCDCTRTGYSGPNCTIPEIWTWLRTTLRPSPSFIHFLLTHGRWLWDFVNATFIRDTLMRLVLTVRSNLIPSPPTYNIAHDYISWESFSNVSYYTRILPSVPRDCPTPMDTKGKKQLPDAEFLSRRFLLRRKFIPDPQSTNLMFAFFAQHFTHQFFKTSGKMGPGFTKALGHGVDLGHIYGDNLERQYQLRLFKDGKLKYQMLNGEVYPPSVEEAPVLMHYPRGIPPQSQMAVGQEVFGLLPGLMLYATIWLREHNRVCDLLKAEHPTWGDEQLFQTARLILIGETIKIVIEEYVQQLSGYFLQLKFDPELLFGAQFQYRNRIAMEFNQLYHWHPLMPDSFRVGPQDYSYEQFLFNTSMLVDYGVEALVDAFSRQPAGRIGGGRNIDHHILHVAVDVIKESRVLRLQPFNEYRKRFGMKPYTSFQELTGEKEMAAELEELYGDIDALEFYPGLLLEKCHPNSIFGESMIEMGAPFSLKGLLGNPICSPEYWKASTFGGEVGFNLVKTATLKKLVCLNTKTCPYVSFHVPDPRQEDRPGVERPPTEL
# Experiment: Inhibition of sheep COX1 assessed as PGE2 level at 50 uM by ELISA
# How it was run: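 Ovine COX-1 preincubated 10 min at 37 °C in 100 mM Tris-HCl pH 8.0 with 1 µM heme. Compounds in DMSO, diluted in 100 mM potassium phosphate pH 7.4. Arachidonic acid added to 100 uM final; stopped after 2 min with 1 M HCl. PGE2 measured by competitive ELISA with AChE tracer and Ellman's reagent at 412 nm against a PGE2 standard curve. Expressed as % of solvent control; duplicate, two independent experiments.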
row,inhibition [%],SMILES
1,41.8,Cc1noc2c(Cc3ccccc3)nn(CC(=O)N/N=C\c3ccccc3F)c(=O)c12
2,39.6,Cc1noc2c(Cc3ccccc3)nn(CC(=O)N/N=C\c3cccc([N+](=O)[O-])c3)c(=O)c12
3,65,COc1ccccc1/C=N\NC(=O)Cn1nc(Cc2ccccc2)c2onc(C)c2c1=O
4,78,COc1ccc2c(c1)c(CC(=O)O)c(C)n2C(=O)c1ccc(Cl)cc1
5,55.2,COc1cccc(/C=N\NC(=O)Cn2nc(Cc3ccccc3)c3onc(C)c3c2=O)c1
6,52.8,Cc1noc2c(Cc3ccccc3)nn(CC(=O)N/N=C\c3ccccc3Br)c(=O)c12
7,39.6,Cc1noc2c(Cc3ccccc3)nn(CC(=O)N/N=C\c3ccc(Cl)cc3)c(=O)c12
8,36.3,Cc1noc2c(Cc3ccccc3)nn(CC(=O)N/N=C\c3cccc(Cl)c3)c(=O)c12
9,61,Cc1cccc(/C=N\NC(=O)Cn2nc(Cc3ccccc3)c3onc(C)c3c2=O)c1
10,42.9,Cc1noc2c(Cc3ccccc3)nn(CC(=O)N/N=C\c3cccc(Br)c3)c(=O)c12
11,64,Cc1noc2c(Cc3ccccc3)nn(CC(=O)N/N=C\c3ccc(C(F)(F)F)cc3)c(=O)c12
12,46.9,Cc1ccccc1/C=N\NC(=O)Cn1nc(Cc2ccccc2)c2onc(C)c2c1=O
13,50.6,Cc1noc2c(Cc3ccccc3)nn(CC(=O)N/N=C\c3ccc(Br)cc3)c(=O)c12
14,54,Cc1noc2c(Cc3ccccc3)nn(CC(=O)N/N=C\c3ccc(F)cc3)c(=O)c12
15,40.7,Cc1noc2c(Cc3ccccc3)nn(CC(=O)N/N=C\c3ccc([N+](=O)[O-])cc3)c(=O)c12
16,62.1,Cc1ccc(/C=N\NC(=O)Cn2nc(Cc3ccccc3)c3onc(C)c3c2=O)cc1
17,50.6,Cc1noc2c(Cc3ccccc3)nn(CC(=O)N/N=C\c3ccccc3)c(=O)c12
18,52.8,Cc1noc2c(Cc3ccccc3)nn(CC(=O)N/N=C\c3ccccc3Cl)c(=O)c12
19,51,Cc1noc2c(Cc3ccccc3)nn(CC(=O)N/N=C\c3ccccc3C(F)(F)F)c(=O)c12
20,46.3,COc1ccc(/C=N\NC(=O)Cn2nc(Cc3ccccc3)c3onc(C)c3c2=O)cc1
21,47.1,Cc1noc2c(Cc3ccccc3)nn(CC(=O)N/N=C\c3cccc(C(F)(F)F)c3)c(=O)c12
22,83,Cc1noc2c(Cc3ccccc3)nn(CC(=O)N/N=C\c3cccc(F)c3)c(=O)c12
23,59,Cc1noc2c(Cc3ccccc3)nn(CC(=O)N/N=C\c3ccccc3[N+](=O)[O-])c(=O)c12

# From ChEMBL document CHEMBL1165885, “Synthesis and cyclooxygenase inhibitory activities of some N-acylhydrazone derivatives of isoxazolo[4,5-d]pyridazin-4(5H)-ones” (Eur J Med Chem, 2010)
